Measurements from ChEMBL document CHEMBL1955822, “Camptothecin (CPT) directly binds to human heterogeneous nuclear ribonucleoprotein A1 (hnRNP A1) and inhibits the hnRNP A1/topoisomerase I interaction” (Bioorg Med Chem, 2011).
Activity calls are given as the source filed them. The rule behind the calls is not given here.

How the values were obtained:
Drosophila melanogaster [1] = assay: Growth inhibition of Drosophila melanogaster expressing Hrb87F mutant KG02089 assessed as reduction in eclosion rate at 25 uM after 15 days; assay type: functional, organism-based
Method in brief: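 Eggs of Hrb87F KG02089 mutant and CantonS wild-type immersed in 25 µM drug or DMSO in 4% EtOH/5% DMSO vehicle. Adults emerging within 15 days counted. Rate = N(mutant)/N(WT) × 100%. Means ± S.E. of three independent experiments.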

[2] = target: T1, Heterogeneous nuclear ribonucleoprotein A1 (Homo sapiens, UniProt P09651); assay: Binding affinity to human hnRNP A1 expressed in HeLa cells after 16 hrs by avidin-agarose bead pull down assay; assay type: cell-based
T1 sequence (P09651 whole entry): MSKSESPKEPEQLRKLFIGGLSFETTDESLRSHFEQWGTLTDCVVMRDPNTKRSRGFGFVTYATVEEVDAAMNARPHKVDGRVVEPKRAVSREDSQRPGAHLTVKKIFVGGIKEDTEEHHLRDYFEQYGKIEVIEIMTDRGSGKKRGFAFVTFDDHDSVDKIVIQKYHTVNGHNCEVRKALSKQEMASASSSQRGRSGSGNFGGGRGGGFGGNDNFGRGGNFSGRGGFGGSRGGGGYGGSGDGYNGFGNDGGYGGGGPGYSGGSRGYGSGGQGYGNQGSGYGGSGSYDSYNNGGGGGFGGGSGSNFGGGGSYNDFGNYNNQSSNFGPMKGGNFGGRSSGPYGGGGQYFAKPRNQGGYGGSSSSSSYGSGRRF
Method in brief: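 HeLa cells grown in DMEM/10% FCS, 37 °C, 5% CO2; 10^7 cells lysed 1 min in Tris pH 8.0/NaCl/EDTA/0.5% Triton-X; supernatant precleared on avidin-agarose, then 16 h at 4 °C with biotinylated CPT probe (1 mM stock, 1:10 into lysate) or DMSO; avidin-agarose capture 1 h at 4 °C, PBS washes, SDS-PAGE, anti-hnRNP A1 western blot with chemiluminescence.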

[3] = target: T1, Heterogeneous nuclear ribonucleoprotein A1; assay: Binding affinity to recombinant GST-tagged human hnRNP A1 expressed in Escherichia coli after 16 hrs by avidin-agarose bead pull down assay
Method in brief: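 Lysate of E. coli expressing hnRNP A1-GST made by sonication in Tris pH 8.0/150 mM NaCl/EDTA/PMSF. Precleared on avidin-agarose, then mixed with biotinylated CPT probe (1 mM stock, 1:10) or DMSO for 16 h at 4 °C. Bound material captured 1 h on avidin-agarose, washed five times in PBS, run on 15% SDS-PAGE and immunoblotted for hnRNP A1.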

[4] = target: T1, Heterogeneous nuclear ribonucleoprotein A1; assay: Binding affinity to recombinant GST-tagged human hnRNP A1 expressed in Escherichia coli using QCM biosensor by Scatchard plot analysis
Method in brief: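 Quartz crystal microbalance with GST-affinity-purified hnRNP A1-GST immobilised on gold electrode; cuvette of PBS–10% DMSO at 25 °C; CPT injected at final 12.5–250 nM; frequency change monitored; Langmuir and Scatchard plots; means ± S.E. of three independent experiments.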

[5] = target: T1, Heterogeneous nuclear ribonucleoprotein A1; assay: Inhibition of recombinant GST-tagged human hnRNP A1/his-tagged top1 cap region interaction expressed in Escherichia coli by SPR biosensor analysis
Method in brief: (§1)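 Biacore SPR, CM5 chip with His-tagged top I cap region (215–433) amine-coupled at pH 5, about 10,000 RU. hnRNP A1-GST injected at various concentrations with or without CPT in HBS-EP/5% DMSO, 20 µl/min, 25 °C. Data analysed by Langmuir and Lineweaver-Burk plots under a non-competitive inhibition model.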

[6] = target: T1, Heterogeneous nuclear ribonucleoprotein A1; assay: Noncompetitive inhibition of recombinant GST-tagged human hnRNP A1 binding to recombinant His-tagged top1 cap region by SPR biosensor analysis; method in brief: as §1
Drosophila melanogaster [7] = assay: Growth inhibition of Drosophila melanogaster expressing Hrb87F mutant KG02089 assessed as reduction in eclosion rate after 15 days; assay type: functional, organism-based
Method in brief: (§2)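 Drosophila eggs from 20 adults (laid over 24 h) immersed in 250 µl CPT at 0, 5, 12.5, 25 or 50 µM in 4% EtOH/5% DMSO. Adults emerging within 15 days counted. Eclosion rate = N(µM)/N(0 µM) × 100%, compared with wild-type CantonS. Means ± S.E. of three independent experiments.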

Drosophila melanogaster [8] = assay: Growth inhibition of Drosophila melanogaster expressing Hrb87F mutant BG02743 assessed as reduction in eclosion rate after 15 days; assay type: functional, organism-based; method in brief: as §2
Drosophila melanogaster [9] = assay: Growth inhibition of 7 day-old Drosophila melanogaster pupa expressing Hrb87F mutant KG02089 at 25 to 50 uM after 15 days; assay type: functional, organism-based
Method in brief: (§3)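 Drosophila eggs from 20 adults (laid over 24 h) immersed in 250 µl CPT at 0, 5, 12.5, 25 or 50 µM in 4% EtOH/5% DMSO. Development and pupal phenotype followed at 5, 7 and 14 days after dosing. Wild-type CantonS served as reference.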

Drosophila melanogaster [10] = assay: Growth inhibition of 7 day-old Drosophila melanogaster pupa expressing Hrb87F mutant BG02743 at 25 to 50 uM after 15 days; assay type: functional, organism-based; method in brief: as §3
[11] = target: T1, Heterogeneous nuclear ribonucleoprotein A1; assay: Inhibition of recombinant GST-tagged human hnRNP A1/his-tagged top1 cap region interaction expressed in expressed in Escherichia coli assessed as pBR322 DNA relaxation after 30 mins by agarose gel electrophoresis
Method in brief: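 Calf thymus topoisomerase I (2 U) incubated with 1 µg supercoiled pBR322 in Tris pH 8/KCl/MgCl2/DTT/spermidine/BSA, with or without 100 µM CPT or 0.5 µM hnRNP A1-GST, for 30 min at 37 °C. Reaction stopped with SDS at 75 °C, then proteinase K digestion. Products run on 1% agarose gel and stained with EtBr.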

COc1cccc2c1C(=O)c1c(O)c3c(c(O)c1C2=O)C[C@@](O)(C(=O)CO)C[C@@H]3O[C@H]1C[C@H](N)[C@H](O)[C@H](C)O1
growth inhibition (GI) (Drosophila melanogaster [1]): inactive

CCc1c2c(nc3ccc(OC(=O)N4CCC(N5CCCCC5)CC4)cc13)-c1cc3c(c(=O)n1C2)COC(=O)[C@]3(O)CC
growth inhibition (GI) (Drosophila melanogaster [1]): inactive

CC[C@@]1(OC(=O)CCCCCNC(=O)CCCC[C@@H]2SC[C@@H]3NC(=O)N[C@@H]32)C(=O)OCc2c1cc1n(c2=O)Cc2cc3ccccc3nc2-1
Activity [2]: Active
Activity [3]: Active

BLEOMYCIN
growth inhibition (GI) (Drosophila melanogaster [1]): inactive

CC(=O)O[C@H]1C(=O)[C@@]2(C)[C@H]([C@H](OC(=O)c3ccccc3)[C@]3(O)C[C@H](OC(=O)[C@H](O)[C@@H](NC(=O)c4ccccc4)c4ccccc4)C(C)=C1C3(C)C)[C@]1(OC(C)=O)CO[C@@H]1C[C@@H]2O
growth inhibition (GI) (Drosophila melanogaster [1]): inactive

CC[C@@]1(O)C(=O)OCc2c1cc1n(c2=O)Cc2cc3ccccc3nc2-1 [CAMPTOTHECIN]
Bmax [4]: 67 pg/mm2
Kd [4]: 82.7 nM
inhibition [5]: Active
inhibition [6]: Active
growth inhibition (GI) (Drosophila melanogaster [7]): Dose-dependent effect
growth inhibition (GI) (Drosophila melanogaster [8]): Dose-dependent effect
growth inhibition (GI) (Drosophila melanogaster [9]): Active
growth inhibition (GI) (Drosophila melanogaster [10]): Active
inhibition [11]: Active
